# Measured values from ChEMBL document CHEMBL1149149, “Design, synthesis, and biological activity of 1,3-disubstituted ureas as potent inhibitors of the soluble epoxide hydrolase of increased water solubility” (J Med Chem, 2004).
# Columns and labels:
# [1] = target: T1, Bifunctional epoxide hydrolase 2 (Homo sapiens, UniProt P34913); assay: Tested for 50 % inhibitory concentration against human soluble epoxide hydrolase (sEH)
# T1 sequence (P34913 whole entry): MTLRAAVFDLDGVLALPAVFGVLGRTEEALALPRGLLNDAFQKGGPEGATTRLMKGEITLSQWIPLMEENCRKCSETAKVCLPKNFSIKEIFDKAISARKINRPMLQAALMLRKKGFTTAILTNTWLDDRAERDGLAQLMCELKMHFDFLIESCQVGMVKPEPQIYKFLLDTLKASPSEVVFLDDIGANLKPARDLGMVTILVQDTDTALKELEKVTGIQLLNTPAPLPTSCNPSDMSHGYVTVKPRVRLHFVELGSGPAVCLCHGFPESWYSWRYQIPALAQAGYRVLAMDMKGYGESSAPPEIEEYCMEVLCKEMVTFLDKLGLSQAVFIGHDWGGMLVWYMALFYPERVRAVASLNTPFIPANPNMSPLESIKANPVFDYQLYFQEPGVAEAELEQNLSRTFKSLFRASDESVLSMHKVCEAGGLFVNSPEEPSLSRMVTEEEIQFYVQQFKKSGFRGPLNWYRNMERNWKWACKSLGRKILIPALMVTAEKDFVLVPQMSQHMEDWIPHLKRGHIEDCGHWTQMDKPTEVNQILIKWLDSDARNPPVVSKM
# Summary of the method: (§1)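 Recombinant sEH was expressed in baculovirus and affinity-purified to at least 97% purity. Enzyme was preincubated with inhibitor for 5 min at 30 °C in 0.1 M sodium phosphate, pH 7.4, with 0.1 mg/mL BSA. Racemic 4-nitrophenyl-trans-2,3-epoxy-3-phenylpropyl carbonate was the substrate (40 µM). 4-Nitrophenolate was read at 405 nm for 1 min. Run in triplicate; IC50 from regression of at least five points.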
# [2] = target: T2, Bifunctional epoxide hydrolase 2 (Mus musculus, UniProt P34914); assay: Tested for 50 % inhibitory concentration against mouse soluble epoxide hydrolase (sEH); summary of the method: as §1
# T2 sequence (P34914 whole entry): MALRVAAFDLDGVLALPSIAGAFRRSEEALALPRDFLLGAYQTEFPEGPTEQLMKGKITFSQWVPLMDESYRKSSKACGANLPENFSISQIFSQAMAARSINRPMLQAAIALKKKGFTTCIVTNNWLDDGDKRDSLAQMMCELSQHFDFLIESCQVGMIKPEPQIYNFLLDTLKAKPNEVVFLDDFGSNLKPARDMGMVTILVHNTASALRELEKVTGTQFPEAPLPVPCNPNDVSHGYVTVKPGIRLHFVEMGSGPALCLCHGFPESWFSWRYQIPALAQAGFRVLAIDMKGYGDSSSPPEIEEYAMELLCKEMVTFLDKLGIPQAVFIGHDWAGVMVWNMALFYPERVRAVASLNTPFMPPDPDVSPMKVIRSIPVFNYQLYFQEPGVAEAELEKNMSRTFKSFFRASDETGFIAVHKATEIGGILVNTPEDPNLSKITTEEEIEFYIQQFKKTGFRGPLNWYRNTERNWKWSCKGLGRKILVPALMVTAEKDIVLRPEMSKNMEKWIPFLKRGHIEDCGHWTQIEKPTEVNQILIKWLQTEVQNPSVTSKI
# [3] = Partition coefficient (logP); assay type: physicochemical; details: octanol/water
# Summary of the method: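 Compound dissolved in buffer-saturated octanol, then mixed with octanol-saturated 0.1 M sodium phosphate buffer, pH 7.4. Shaken 24 h at 23 ± 1.5 °C and centrifuged 5 min at 200g. Each phase was quantified by LC-MS/MS, and log P was taken as log [octanol]/[water]. Triplicate analyses.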
# [4] = Solubility in sodium phosphate buffer (0.1 M, pH 7.4) at 25 degrees C was determined
# [5] = target: T3, Bifunctional epoxide hydrolase 2 (Homo sapiens) (UniProt P34913); assay: Tested for 90 % inhibitory concentration against human soluble epoxide hydrolase (sEH)
# T3 sequence (whole entry): T1 sequence (P34913 whole entry)
# Summary of the method: (§2)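 Recombinant sEH (human for line 1, mouse for line 2) expressed in baculovirus and affinity-purified to ≥97%. Enzyme was preincubated with inhibitor for 5 min at 30 °C in 0.1 M sodium phosphate, pH 7.4, with 0.1 mg/mL BSA. Racemic 4-nitrophenyl-trans-2,3-epoxy-3-phenylpropyl carbonate (40 µM) was then added, and 4-nitrophenolate was read at 405 nm for 1 min at 30 °C. Assays were run in triplicate.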
# [6] = target: T4, Bifunctional epoxide hydrolase 2 (Mus musculus) (UniProt P34914); assay: Tested for 90 % inhibitory concentration against mouse soluble epoxide hydrolase (sEH); summary of the method: as §2
# T4 sequence (whole entry): T2 sequence (P34914 whole entry)
Structure (SMILES),IC50 [1] [nM],IC50 [2] [nM],IC90 [5] [nM],IC90 [6] [nM],further results
O=C(NCCCCCO)NC1CCCCC1,253000,90000,–,–,–
CCCCCCCCCCNC(=O)NC12CC3CC(CC(C3)C1)C2,–,–,–,–,logP [3]: 5.25; solubility ([4]; sodium phosphate buffer): 0.62 µg/mL
CCOC(=O)CCCCCCCCCCCOC(=O)CCCNC(=O)NC12CC3CC(CC(C3)C1)C2,–,–,1800,630,–
CCCCCOC(=O)NCCNC(=O)Nc1cccc(Cl)c1,> 100000,–,–,–,–
CCCCCNC(=O)NCCNC(=O)Nc1cccc(Cl)c1,> 100000,–,–,–,–
CCCCCCC(O)CCCNC(=O)Nc1cccc(Cl)c1 (configuration not stated),3100,140,–,–,–
CCCCCCC(=O)NCCNC(=O)Nc1cccc(Cl)c1,> 100000,–,–,–,–
O=C(O)CNC(=O)NC1CCCCC1,> 500000,> 500000,–,–,–
CCOC(=O)CCCCCCCCCOC(=O)CCCNC(=O)NC12CC3CC(CC(C3)C1)C2,–,–,680,260,–
COCCCNC(=O)NC1CCCCC1,6200,330,–,–,–
CCOC(=O)CCCCCCCCCCOC(=O)CCCNC(=O)NC12CC3CC(CC(C3)C1)C2,–,–,1200,350,–
CCCCCOC(=O)CCCNC(=O)NC12CC3CC(CC(C3)C1)C2,–,–,–,–,solubility ([4]; sodium phosphate buffer): 1.69 µg/mL
CCCCCOC(=O)CCCNC(=O)NC1CCCCC1,–,–,–,–,logP [3]: 0.82; solubility [4]: 1.51 µg/mL
CCCCCCCCCCNC(=O)NC1CCCCC1,–,–,–,–,logP [3]: 5.44; solubility ([4]; buffer): 0.44 µg/mL
CC(C)=CCCC(C)CCOC(=O)CCCNC(=O)NC12CC3CC(CC(C3)C1)C2 (configuration not stated),110,50,–,–,–
O=C(O)CCCNC(=O)NC12CC3CC(CC(C3)C1)C2,37000,22000,–,–,logP [3]: 0.14; solubility ([4]; sodium phosphate buffer): 7.06 µg/mL
O=C(NCCCO)NC1CCCCC1,> 500000,> 500000,–,–,–

# The next lines start with results.
IC50 [1] [nM],IC50 [2] [nM],IC90 [5] [nM],IC90 [6] [nM],Structure (SMILES),further results
1600,100,–,–,COC(=O)CCCNC(=O)NC12CC3CC(CC(C3)C1)C2,logP [3]: 0.18; solubility ([4]; sodium phosphate buffer): 1.6 µg/mL
–,–,1500,100,CCOC(=O)CCCCOC(=O)CCCNC(=O)NC12CC3CC(CC(C3)C1)C2,–
100,50,–,–,CCOC(=O)c1ccc(COC(=O)CCCNC(=O)NC23CC4CC(CC(C4)C2)C3)cc1,–
–,–,9000,110,CCOC(=O)COC(=O)CCCNC(=O)NC12CC3CC(CC(C3)C1)C2,–
200,50,–,–,CCOC(=O)/C=C/c1ccc(OC(=O)CCCNC(=O)NC23CC4CC(CC(C4)C2)C3)cc1,–
140,50,–,–,CCOC(=O)Cc1ccc(OC(=O)CCCNC(=O)NC23CC4CC(CC(C4)C2)C3)cc1,–
–,–,9000,630,CCOC(=O)CCOC(=O)CCCNC(=O)NC12CC3CC(CC(C3)C1)C2,–
–,–,720,160,CCOC(=O)CCCCCCCOC(=O)CCCNC(=O)NC12CC3CC(CC(C3)C1)C2,–
–,–,5000,160,CCOC(=O)CCCOC(=O)CCCNC(=O)NC12CC3CC(CC(C3)C1)C2,–
